Tested on: MS2 coat protein
Test: apparent Kd, MS2 coat protein; higher = weaker binding; RNA-MaP array; FMN 200 µM where present
Procedure, shortened: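 The apparent Kd is the median of filtered binding-curve fits, one per cluster, to green signal normalised to red-channel RNA signal and control-cluster median Fmax. The clusters were on Illumina sequencing chips, and stalled E. coli RNA polymerase had transcribed the designs on them. Titration used SNAP-549-labelled MS2 coat protein from 0.7 or 1.5 nM, doubling to 3 µM, without and then with constant ligand, in 100 mM Tris-HCl pH 7.5, 80 mM KCl, 4 mM MgCl2, BSA, DTT, yeast tRNA and Tween-20.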

[1] = designed as: OFF switch for flavin mononucleotide, no ligand
[2] = ligand present: flavin mononucleotide, designed as: OFF switch for flavin mononucleotide
[3] = designed as: ON switch for flavin mononucleotide, no ligand
[4] = ligand present: flavin mononucleotide, designed as: ON switch for flavin mononucleotide

| Sequence | apparent Kd [1] | apparent Kd [2] | apparent Kd [3] | apparent Kd [4] |
| --- | --- | --- | --- | --- |
| UUUAUAUAGUAAGGAUAUGUAUUAUUUUUGUCAACAGAAGGUACUGACAUGAGGAUCACCCAUGUUUUAGUGUGGGCAUGUAGU | 219 nM | 283 nM | – | – |
| ACAUGAGGAUCACCCAUGUUGACAUAGGAUAUACAACAUUAGUUUCAUUCAUGUAAACUUUGAUAGUAGAAGGAUGGUACAUGA | 13.2 nM | 13 nM | – | – |
| CUUUUGUGAGGAUAUUAGUAUUAAAUAAAUAAAAUUACUACUGAGAAGGCACAUGAGGAUCACCCAUGUUCCUC | 30.3 nM | 131 nM | – | – |
| UUGGACGUCGUAGGAUAUAUAGGAUAUUCCUACAUGAGGAUCACCCAUGUUGACAUGGAAGAAGGACAGAAGGACGAUGUCCAU | – | – | 27.1 nM | 9.75 nM |
| UAAGUCGGAGAUAAUAAUGAUUACAUGAGGAUCACCCAUGUAUAGGAUAUCGUCAGGAAUACUGACGAGAAGGAUACAACCGAC | 17.9 nM | 25.8 nM | – | – |
| AAGUCAGCAGGAUAUGCGAUGGUGUGCUAGGUAGCUUGCCCACAUGAGGAUCACCCAUGUAGAAGGGCUGGCUA | 13.2 nM | 12.1 nM | – | – |
| UGUUGUAUUACAGGAUAUCUAUUGUUUUUAUUUAGAGAAGGGUAUUCACAUGAGGAUCACCCAUGUAUAUACGAGGAAGUUGUG | – | – | 59.4 nM | 63.2 nM |
| UGUCCAUAGCAGAAGGACAUGAAUAAACAUGAAAACAUGAGGAUCACCCAUGUAGGAUAUGCUAUGGACUAAGAGCGAAAGCUC | 7.06 nM | 48.1 nM | – | – |
| GCGAUAUUGUAAGGAUAUACUCUGUGAUGAAGAGUAGAAGGUACUUACAUGAGGAUCACCCAUGUUUAACGUGAUACUAAUCGC | – | – | 541 nM | 210 nM |
| CACUGUUUAGAGGAUAUUUACGGGUCACACCCAGGAGAAGGCUGUACAUGAGGAUCACCCAUGUGGUGCGCCUG | 32.4 nM | 51.3 nM | – | – |
| GUAGGGUCAGGAUAUACGGGCGGAGGGAUGUAUUGUAGUUGGUAGAAGGGACAUGAGGAUCACCCAUGUAAGAA | 29.7 nM | 26.2 nM | – | – |
| UAGUAUAAGGGCAUUACACAUGAGGAUCACCCAUGUACGUUAGAGGAUAUGCAUUACAGUCGAACGUAGAAGGUUAGAGAAGGG | 168 nM | 157 nM | – | – |
| GCCCAAUCCACUUCGGGCCCAGACAGAAGGGCACACGGUCUAAGUCACAUGAGGAUCACCCAUGUGCAGGAUAUGUCUCGACUC | 9.88 nM | 50.3 nM | – | – |
| GCGGGUAAAGCAGGAUAUCUAAUGUCACGGAAACAUGAGGAUCACCCAUGUAGAGAAGGGCUAAGUCAUACAAUUCGAAUUUGC | 9.04 nM | 8.24 nM | – | – |
| GCGUCGAGUGUGAGGAUAUGCUGGUCCUUGGAUCAGCAGAAGGCACAUGAGGAUCACCCAUGUGAAUACGAUGC | 21.7 nM | 136 nM | – | – |
| CUCAUGUCAGGAUAUCAGUAGUAAAAAAAAAAAAUUACUACUGAGAAGGGACAUGAGGAUCACCCAUGUCACUU | 27.1 nM | 28.7 nM | – | – |
| ACGACGAAAGUCGAACGAUGUAGCAGAAGGACAUGAGGAUCACCCAUGUAAAAUGUAACAGCCAUGUAGGAUAUGCUACAUCGA | 31.3 nM | 238 nM | – | – |
| UUCGUGUAAGGAUAUACGACUCAUCCCAAUGGGACGAGCACGUAGAAGGUACAUGAGGAUCACCCAUGUGCUCC | 27.1 nM | 155 nM | – | – |
| CUUUUGUGAGGAUAUCAGGUGUGCUAGCGUACUGGUACAUCUGAGAAGGCACAUGAGGAUCACCCAUGUUCCUU | 13.4 nM | 29.2 nM | – | – |
| GUUGUAUUAAGUUCAUACUAUAUGAUAGAAGGUGAAAGAUAGACAUGAGGAUCACCCAUGUAAUUCAAGGAUAUGUAGUUACUC | – | – | 28.4 nM | 20.4 nM |
| GAAGACAUAGUUCAGGAUAUAGGAAUAGUCACAUGAGGAUCACCCAUGUGCAUUUAUAUGCGCACUUAGAAGGGAGGUAGUUAUC | – | – | 36.3 nM | 41 nM |
| CUUGAAUAAGUGAGGAUAUACUGUUAGUAAUGAUUGUAGAAGGUACAUGAGGAUCACCCAUGUUUAUUCAUAAU | 18.2 nM | 18.3 nM | – | – |
| AUUUUUAAGGUAGGAUAUAGUAUAAUGAUUUAAUUAGAAGGAUCUCACAUGAGGAUCACCCAUGUAAUAGGAUUACCCAUGUAU | 27.8 nM | 22.7 nM | – | – |
| GUAGCAUUGAGAGGAUAUCCAUACCGGAAACGGACAUGAGGAUCACCCAUGUGGCGAAAGCCAUGGGAGAAGGCUCUAUGCUAC | – | – | 10.2 nM | 5.44 nM |
